# Assay outcomes (PubChem)
# A selection: hits, their analogues and other compounds. The true share with any hit is near 3.1%.
# PP5 primary – inhibitors of human protein phosphatase 5 (PP5); P53041; purified PP5c, OMFP substrate fluorescence; inhibition, % at 6.7 µM; actives 0.18% (n = 320,000); AID 1987;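 active = inhibition above the campaign's mean inhibition across all tested compounds plus 3 SD, cut at about 9.5% in these data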;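 also: 0% = DMSO only and 100% = 100 µM cantharidin control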
# Target sequence (P53041 whole entry, looked up): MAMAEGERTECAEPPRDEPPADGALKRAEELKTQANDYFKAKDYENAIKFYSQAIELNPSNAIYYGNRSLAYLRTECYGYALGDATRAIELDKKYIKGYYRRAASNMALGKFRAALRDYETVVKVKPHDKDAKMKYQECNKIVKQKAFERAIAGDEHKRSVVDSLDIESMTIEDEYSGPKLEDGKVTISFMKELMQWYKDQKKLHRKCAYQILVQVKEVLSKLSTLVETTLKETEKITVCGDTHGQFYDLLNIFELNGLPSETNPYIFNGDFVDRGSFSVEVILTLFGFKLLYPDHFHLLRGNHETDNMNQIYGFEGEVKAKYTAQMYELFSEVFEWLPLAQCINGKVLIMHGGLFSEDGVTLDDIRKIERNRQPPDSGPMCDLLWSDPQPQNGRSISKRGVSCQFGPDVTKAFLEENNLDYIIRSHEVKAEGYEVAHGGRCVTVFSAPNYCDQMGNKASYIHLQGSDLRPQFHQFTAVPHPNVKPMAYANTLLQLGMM
# Myeloid diff MLP – compounds promoting myeloid differentiation; ER-HoxA9 myeloid progenitors, lysozyme-GFP differentiation, flow cytometry; calls only at 10 µM; actives 1% (n = 360,000);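 active = normalized GFP-positive differentiation at or above the plate's own cutoff, the solvent-only control mean plus 3 SD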;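 also: cells exposed to compound for four days before flow analysis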
# core dimer inh – blocks dimerization of HCV core protein; TR-FRET GST/Flag-core106 dimerization, 1536-well; actives 0.33% (n = 300,000); AID 1899; inhibition, % at 5 µM;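 active = inhibition above the mean of all tested compounds plus 3 SD, set per screening campaign, cut at about 45% in these data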
#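 Test system: GST/Flag-tagged HCV core106 proteins; Medium: KF-containing HEPES buffer, pH 7.45, DTT, CHAPS, BSA; Times: compound-protein-antibody incubation 4 h at 22.5 °C; Detection: TR-FRET 671 and 617 nm emission; Benchmarks: wells lacking GST-core106 and wells with excess unlabelled core106.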
# PP1 inh – counter-screen for PP5 inhibitors: inhibitors of human PP1-alpha; inhibition, % at 6.7 µM; purified PP1alpha, OMFP fluorescence; actives 0.9% (n = 320,000);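 active = inhibition above the mean inhibition of all tested compounds plus 3 SD, computed separately for each screening campaign, cut at about 15% in these data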
# NadD inh – blocks S. aureus nicotinate mononucleotide adenylyltransferase. inhibition, % at 20 µM. AID 602399. purified NadD enzyme, colorimetric absorbance read-out. actives 0.78% (n = 360,000); in the data active = inhibition above about 26%
# Fh CTSL1 inh – counter-screen for PFM18AAP inhibitors: inhibitors of F. hepatica cathepsin L1 | recombinant F. hepatica cathepsin L1, Z-Leu-Arg-MCA fluorescence | inhibition, % at 5.96 µM | actives 0.49% (n = 300,000) | AID 1906;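 active = inhibition above the mean of all tested compounds plus 3 SD, set per screening campaign, cut at about 17% in these data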;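 also: 0% = plate median of test compound wells and 100% = 1 µM Z-Phe-Ala-diazomethylketone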
# Active calls of the source: *; i = inactive; u = inconclusive; x = not tested or not shown; + = active, no number.
SMILES,PP5 primary,Myeloid diff MLP,core dimer inh,PP1 inh,NadD inh,Fh CTSL1 inh
CC1(C(=O)NS(=O)(=O)c2ccc(F)cc2F)CCN1C(=O)CC1CCCC1 (centres undefined),x,i,x,x,-0.5,x
Cc1nn2c(COc3ccc(NC(=O)c4ccccc4Cl)cc3)nnc2c2ccccc12,1.7,+,28.5,5.3,4.2,-0.3
COc1ccc2cc(CN(CC3CCCO3)S(=O)(=O)c3ccc(C(C)=O)cc3)c(=O)[nH]c2c1 (centres undefined),2.2,+,-1.1,-10.0,-0.2,-8.0
COc1ccc(S(=O)(=O)N(C)C[C@H]2Oc3ccc(NS(=O)(=O)c4cccs4)cc3C(=O)N([C@H](C)CO)C[C@@H]2C)cc1,x,+,x,x,6.5,x
COc1ccc(/C=C/C(=O)Oc2ccc(/C=N/NC(=O)c3ccncc3)cc2)cc1,0.7,i,-7.5,1.4,0.8,-1.8
O=C(NC1CCCCC1)N1CCCCCCC1,2.7,i,-3.3,2.7,-2.5,18.1*
Cc1cccc(C)c1NC(=O)CSc1nnc(-c2ccco2)c(-c2ccco2)n1,2.3,i,72.2*,11.4,32.3*,1.1
CCN(CC)C(=O)C1CCCN(c2ccc([N+](=O)[O-])cc2/C=N/NC(=O)c2cccc(Br)c2)C1 (centres undefined),4.1,i,35.5,17.2*,22.0,0.8
Cc1cc(-c2ccccc2)n(-c2cc(N/N=C/c3ccccc3O)ncn2)n1,3.5,u,5.5,15.5*,19.3,2.7
C#CCOCCOCCOCCNc1nc(N2CCN(C(=O)CCCCCCCCCCNC(=O)[C@H]([C@@H](C)CC)n3cc(CCCCN=C(N)N)nn3)CC2)nc(N2CCN(C(=O)CCCCCCCCCCNC(=O)[C@H](CCCN=C(N)N)n3cc(C[C@@H](C)CC)nn3)CC2)n1,9.8*,x,12.2,68.2*,x,1.8
Cc1cc2oc(C(=O)NCC(c3ccco3)N3CCCC3)c(C)c2cc1C (centres undefined),x,i,x,x,0.7,x
O=C1OC(c2ccccc2)=NC12CC2c1ccc(Cl)cc1 (centres undefined),0.5,i,-5.0,-10.4,1.5,20.8*
C=CCn1c(=NC(=O)c2cc(Cl)sc2Cl)sc2cc(S(N)(=O)=O)ccc21,-0.5,i,-39.6,6.6,17.0,-0.7
CN(Cc1ccccc1)C(=O)CCC1CCN(S(C)(=O)=O)CC1,5.2,i,-5.7,5.4,1.5,-1.8
CCCCc1cc(=O)oc2cc(C)c(CN3CCCC3)c(O)c12,2.4,i,51.4*,1.4,13.8,2.6
O=C(O)CNC(=O)c1ccc(Oc2c(F)c(F)c(Oc3ccc(C(=O)NCC(=O)O)cc3)c(F)c2F)cc1,1.8,+,-6.7,12.3,3.2,-1.7
O=C1NC(=O)N(Cc2ccccc2)C1=O,1.5,+,-5.3,7.0,-3.3,-7.2
Oc1ccc(Br)cc1-c1cc(-c2ccccc2)n[nH]1,7.0,i,4.5,5.3,-1.9,6.4
CCCc1cc(NC(=O)CCl)n(-c2ccccc2)n1,3.0,i,-2.5,2.1,1.9,78.6*
CCN1CCN(c2ccc(S(=O)(=O)N3CCCCC3)cc2NC(=O)c2ccc(C)o2)CC1,-1.8,i,0.2,-2.8,-0.3,0.8
COc1ccc(Br)cc1/C=C(\C(=O)O)c1ccc(S(=O)(=O)N2CCCCC2)s1,2.7,i,x,3.1,2.8,x
S=C(NCc1ccccc1)NC1CCCCC1,0.6,+,-7.5,-4.5,-0.6,1.2
Cc1ccccc1S(=O)(=O)Cc1ccc(C(=O)NCCN(C)Cc2ccccc2)o1,1.5,+,-10.1,3.5,-2.8,0.5
Cc1cc(NCCCN2CCOCC2)n2nc(C)c(-c3ccccc3)c2n1,1.9,+,-7.1,1.8,-7.0,-0.9
COc1ccc(N=C2SCC(=O)N2Cc2ccccc2)cc1,4.5,+,-5.9,-0.4,-4.6,0.3
SMILES,PP5 primary,Myeloid diff MLP,core dimer inh,PP1 inh,NadD inh,Fh CTSL1 inh
COC(=O)C1CCCN1S(=O)(=O)c1ccc([N+](=O)[O-])cc1 (centres undefined),7.5,i,-5.6,-4.7,-2.7,52.8*
O=C(Nc1ccc(N2CCN(c3ccc(O)cc3)CC2)cc1)Oc1ccccc1,1.8,i,58.8*,13.4,27.7,1.2
Cc1cccc(NC(=O)COC(=O)CN2C(=O)c3ccccc3C2=O)c1,x,i,x,x,-7.0,x
CCOc1ccccc1Oc1cn[nH]c1-c1ccc(OCC(=O)NN)cc1O,3.4,+,1.4,10.8,2.5,-3.5
CCOC(=O)c1cc(-c2ccc(/C=C3/C(=O)NC(=O)C(C#N)=C3C)o2)ccc1Cl,5.9,i,25.5,13.6,38.6*,-0.8
O=C(CSc1nc2ccc(Cl)cc2[nH]1)Nc1ccc2[nH]c(=O)[nH]c2c1,-0.9,i,5.2,-3.9,2.3,-0.9
COc1cccc(OCc2cc(/C=N/NC(=O)c3ccn[nH]3)ccc2OC)c1,3.3,i,47.9*,0.9,8.5,-1.4
COc1ccccc1CC(=O)OC(C)C(=O)Nc1ccc(S(=O)(=O)N2CCCCC2)cc1 (centres undefined),3.9,i,x,0.2,1.7,x
Cc1nn(-c2cccc(Cl)c2)c2nc(C(F)(F)F)[nH]c(=O)c12,-0.7,i,-3.5,0.5,4.5,-0.8
CC(OC(=O)CNC(=O)c1ccc(Cl)c(Cl)c1)C(=O)N1CCOCC1 (centres undefined),-0.7,i,0.3,-2.7,-3.1,24.6*
CC1=CC(C)(C)n2c(O)c(N=NC(N)=S)c3c(C)c(C)cc1c32,1.5,i,7.9,-3.4,10.3,6.5
c1ccc2c(c1)ccc1[nH]c3c(c12)CCCC3,x,i,x,x,-5.8,x
CC(=O)Nc1ccc(OCc2cn(CC(=O)c3ccc(O)cc3)nn2)cc1,x,i,x,x,32.2*,x
Cc1nn(-c2ccccc2)c(N2CCCC2)c1/C=C1\N=C(c2ccccc2)OC1=O,-1.1,i,2.1,-1.0,0.7,56.1*
CSCCC(NC(=O)C1CCC(C)CC1)C(=O)NCCN1CCOCC1 (centres undefined),2.2,i,3.5,-3.0,2.9,38.0*
CCOC(=O)CNC(=O)Cn1cnc2c(cnn2-c2ccc(C)cc2)c1=O,-1.5,i,-4.4,-0.2,-5.4,0.0
CCn1c(CSc2nc3ccccc3s2)nnc1SCC(=O)c1ccc(O)c(O)c1,3.1,i,23.1,3.1,18.4,-1.6
COc1ccc(C(CNC(=O)C(CCSC)NC(=O)c2ccccc2Cl)N2CCCCC2)cc1 (centres undefined),0.6,i,x,-4.2,-5.4,x
COc1ccc2nc(N/C(N)=N/C(=S)Nc3ccccc3)nc(C)c2c1,2.2,i,16.7,-0.8,8.9,-0.3
Cc1ccc(C)c(C(O)c2ncc(-c3ccc4ccccc4c3)[nH]2)c1 (centres undefined),x,i,x,x,6.4,x
COc1ccc(NC(=O)CO/N=C/C(=O)Nc2ccccc2C)c([N+](=O)[O-])c1,2.4,i,x,1.2,2.9,x
